APP 5'UTR act = APP 5'UTR luciferase reporter activation; activation, % at 2 µM; SH-SY5Y APP 5'UTR luciferase reporter, luminescence; zero percent = DMSO vehicle wells; 1% of 190,000 active; AID 1276;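 active means activation above a set limit, based on mean plus 3 SD of controls, cut at about 140% in these data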
FLuc act counter = firefly luciferase counter-screen for stimulation assays | AID 1027 | P08659 | 200,000 tested, under 10 active | activation factor at 10 µM | ATPlite luciferase biochemical, luminescence, 10 min; 0 = ATP-free wells, 1 = DMSO control;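 active means luciferase activation factor, scaled between plate controls, of at least 2 with compound at 10 µM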
Target sequence (P08659 whole entry, looked up): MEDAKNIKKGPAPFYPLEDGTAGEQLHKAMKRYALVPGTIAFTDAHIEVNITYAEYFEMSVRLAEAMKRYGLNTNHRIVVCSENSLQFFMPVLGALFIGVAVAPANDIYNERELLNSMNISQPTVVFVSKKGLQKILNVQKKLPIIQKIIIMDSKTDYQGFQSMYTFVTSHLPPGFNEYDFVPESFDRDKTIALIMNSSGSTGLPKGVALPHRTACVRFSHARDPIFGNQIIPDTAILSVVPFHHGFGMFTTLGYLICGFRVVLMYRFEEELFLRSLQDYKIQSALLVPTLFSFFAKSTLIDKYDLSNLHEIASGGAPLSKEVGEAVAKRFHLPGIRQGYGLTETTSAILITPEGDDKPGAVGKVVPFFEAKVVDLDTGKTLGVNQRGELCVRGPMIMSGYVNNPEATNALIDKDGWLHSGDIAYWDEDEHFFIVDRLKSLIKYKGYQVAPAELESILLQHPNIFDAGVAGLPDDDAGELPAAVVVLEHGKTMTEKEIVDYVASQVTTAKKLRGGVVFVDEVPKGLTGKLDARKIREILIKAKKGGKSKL
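System: cell-free luciferase reagent; medium: PBS as buffer for the ATP substrate; doses: test compounds dosed from 2 mM stocks in 100% DMSO; incubation: 10 min, room temperature; measured by: luminescence from luciferase reaction; read-out: luciferase activation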
C8 TRAIL sens = sensitizes caspase-8 expressing cells to TRAIL; inhibition (viability loss, TRAIL sensitization), % at 10 µM; NB7+C8 cells + TRAIL, ATPlite viability luminescence; 1% of 360,000 active;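 active means compounds causing at least 50% loss of cell viability in the single-dose screen, relative to plate controls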
NF-kB neuron act = raises NF-kB expression in human neuronal cells. NF-kB reporter expression; active compounds read high. 1.6% of 190,000 active. fold change at 12.5 µM; in the data active means fold change above about 3.3
PPC-1+TRAIL kill = compounds killing PPC-1 cancer cells with TRAIL present (potentiator screen, no TRAIL-free arm) | AID 1443 | 0.41% of 220,000 active | PPC-1 cells + TRAIL, ATPLite viability luminescence | cell killing (% activity), % at 4 µM or 5 µM;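 active means cell killing above 50% in the first pass at 4 µM, then a duplicate retest at 5 µM averaging 50% or more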;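 further: plate controls were cells with TRAIL plus DMSO for no effect and medium-only wells lacking cells for full effect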
FLuc inhib CS = inhibits firefly luciferase, flagging false hits in luciferase inhibition screens; P08659; ATPLite firefly luciferase biochemical luminescence, 10 min; inhibition, % at 10 µM; 1.5% of 200,000 active; AID 1006;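 active means inhibition above about 50% when tested at 10 µM, limit read from the data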
An asterisk follows results filed as active; nt = no result given. Most compounds without a hit are left out; they make up all but 2.2% or so of the library.

SMILES | APP 5'UTR act | FLuc act counter | C8 TRAIL sens | NF-kB neuron act | PPC-1+TRAIL kill | FLuc inhib CS
Cc1c(C)c2ccc(OCC(=O)Nc3nccs3)cc2oc1=O | nt | nt | 55* | nt | nt | nt
N#CC1=C(Nc2ccccc2Cl)SC2(CCCC2)NC1=O | nt | nt | 0 | nt | nt | nt
COc1cc(/C=N/Nc2nc3ccccc3[nH]c2=O)ccc1O | 15 | 0.5 | -2 | 1 | 10 | 50*
CC1=Nc2ccccc2N=C(N)C1c1ccccc1 (stereo not given) | 192* | 1 | -10 | 1 | -12 | -3
COc1ccc(-c2cc(C(=O)NCc3cccc(C(F)(F)F)c3)[nH]n2)c(C)c1 | nt | nt | -18 | nt | nt | nt
CN1CCN(c2ccc(NC(=O)CSc3ccccc3)cc2F)CC1 | 175* | 0.9 | 2 | 1.1 | 23 | 10
CCCCCNc1nc(-c2ccccc2)cs1 | 2 | 0.7 | nt | 6.4* | 8 | 27
O=C(OCc1nnc(-c2ccc(Cl)cc2)o1)c1ccc(O)cc1 | -4 | 1 | -4 | 1.5 | 16 | -3
O=C(Nc1ccccc1)c1cc(C2CCCN(C(=O)C3CC3)C2)on1 (stereo not given) | nt | nt | 51* | nt | nt | nt
N/C(=N\OC(=O)COc1ccc(Br)cc1Cl)c1ccccn1 | 193* | 0.6 | 66* | 5.6* | 38 | 39
Oc1ccc(-c2csc(Nc3ncccn3)n2)cc1 | 173* | 0.4 | 29 | 9.1* | 38 | 56*
O=C(Nc1cccc2[nH]c([C@H]3C[C@H](O)[C@@H](CO)O3)nc12)NC(c1ccccc1)c1ccccc1 | nt | nt | 0 | nt | nt | nt
COC(=O)[C@]12CCCCC=C1N(Cc1cccc3ccccc13)C(=O)[C@H](CC(=O)NCCCN1CCCC1=O)C2 | nt | nt | -10 | nt | nt | nt
CCOC(=O)[C@]12CCCC=C1N(Cc1ccccc1)C(=O)[C@H](CC(=O)NCC1CCCCC1)C2 | nt | nt | -8 | nt | nt | nt
COc1ccc(/C=N/N=C/c2ccc(OC)c(OC)c2)cc1OC | -4 | 1.1 | 14 | 0.91 | 16 | -6
CCCCC(=O)Nc1ccccc1C(=O)OCC(=O)c1ccc2c(c1)OCCO2 | 70 | 0.3 | 10 | 0.84 | 25 | 66*
c1ccc(-c2cn3nc(-c4ccccc4)cnc3n2)cc1 | 172* | 0.6 | 23 | 4.1* | -2 | 37
Cc1ccc(/C=N/Nc2cccc(C(=O)O)c2)s1 | 38 | 0.8 | 11 | 14* | 32 | 23
CC(C)c1ccc(NC(=O)C2(C)Cc3c(-c4ccc(N(C)C)cc4)ccnc3O2)cc1 (stereo not given) | nt | nt | -1 | nt | nt | nt
O=C(O)c1cccc(-c2nc3ccccc3[nH]2)c1 | 15 | 0.5 | 46 | 1.7 | 22 | 48
Cc1ccc(/C=C/C(=O)Nc2ccncc2)o1 | 20 | 0.9 | 10 | 1.3 | 0 | 12
CCOC(=O)[C@]12CCCC=C1N(CCC1=CCCCC1)C(=O)[C@H](CC(=O)NCc1ccccc1)C2 | nt | nt | 5 | nt | nt | nt
Cc1nn(-c2cccc(C(F)(F)F)c2)c(Cl)c1/C=N/Nc1cccc(C(=O)O)c1 | 159* | 0.9 | -8 | 8* | 22 | 7
CCOc1ccc2nc3cc(N=Nc4ccc(N)nc4N)ccc3c(N)c2c1 | nt | nt | 79* | nt | nt | nt
C/C(=N\OC(=O)c1ccc(Br)cc1)c1ccccn1 | 2 | 0.2 | -8 | 1.5 | 27 | 80*
SMILES | APP 5'UTR act | FLuc act counter | C8 TRAIL sens | NF-kB neuron act | PPC-1+TRAIL kill | FLuc inhib CS
COc1ccc(Cl)c2c1[nH]c1nc(SCc3ccccn3)nnc12 | 157* | 1 | -16 | 4.2* | 21 | 0
COCCNC(=O)C1(C)CCCN(Cc2ccc(Oc3ccccc3)cc2)C1 (stereo not given) | nt | nt | 7 | nt | nt | nt
CCOC(=O)C1=CCN(S(=O)(=O)c2ccc(C)cc2)C1c1cccc(F)c1 (stereo not given) | nt | nt | 0 | nt | nt | nt
Nc1c(C(=O)Nc2nc3ccccc3s2)sc2nc(-c3cccs3)ccc12 | 110 | 0.8 | 96* | 2.1 | 24 | 16
CC1=CC(=O)C=CC1=Nc1ccc(N(C)C)cc1 | nt | nt | 16 | nt | nt | nt
CCc1ccc(C2=NN(S(C)(=O)=O)C(c3cccs3)C2)cc1 (stereo not given) | 182* | 0.8 | 10 | 8.4* | 20 | 18
Nc1nc(-c2cccnc2)nc2sc3c(c12)CCCC3 | 93 | 0.2 | 60* | 5.6* | 49 | 85*
COc1cccc(OC)c1C(=O)Nc1cccc(-c2nc3ccccc3[nH]2)c1 | 17 | 0.7 | 19 | 0.96 | 23 | 26
Cc1cccnc1C(NC(=O)C1CCN(CCCOc2ccc(F)cc2)CC1)c1ccccc1 (stereo not given) | nt | nt | -2 | nt | nt | nt
Cc1cccc(NC(=O)Nc2cc(C)cc(C)n2)c1 | 173* | 0.7 | 13 | 2.7 | 38 | 26
CC(C)(C)OC[C@H](NC(=O)c1[nH]cnc1C(=O)Nc1ccccc1F)C(=O)OC(C)(C)C | nt | nt | 60* | nt | nt | nt
COc1cccc(OCc2ccc(Cl)cc2)c1C#N | nt | nt | 59* | nt | 31 | nt
CCCOC(=O)c1ccc(NC(=O)CC(C)(C)C)cc1 | 122 | 0.6 | 24 | 5.5* | nt | 38
O=C(Nc1ccc(Oc2c(F)c(F)c(F)c(F)c2F)cc1)OC1CCN2Cc3ccccc3N=C12 (stereo not given) | nt | nt | 69* | nt | -17 | nt
O=C1C(Cl)=C(NCc2cccnc2)C(=O)c2ccccc21 | nt | nt | 80* | nt | nt | nt
COc1ncnc2c1oc1ccccc12 | 100 | 1 | 1 | 3.3* | 18 | 3
CC[C@@]1(O)C(=O)OCc2c1cc1n(c2=O)Cc2cc3c(CN(C)C)c(O)ccc3nc2-1 | nt | nt | 34 | nt | nt | nt
Cc1ccc(C(=O)CSc2nsc(C)c2C#N)cc1 | 156* | 1 | 3 | 6* | 12 | 3
COc1ccc(C(=O)NC(=O)NC2(C(Cl)(Cl)Cl)OCCO2)cc1 | 226* | 0.9 | -3 | 5.1* | 4 | 14
COc1cccc([C@@H]2Oc3ccc(OC)cc3C(=O)[C@H]2O)c1 | 146* | 1 | 41 | 5.7* | 29 | -4
c1ccc(-c2nnc(-c3ccccc3)o2)cc1 | 163* | 0.6 | 14 | 4.6* | 6 | 41
O=C(Oc1c(CN2CCOCC2)cc(Cl)c2cccnc12)c1ccccc1Cl | -53 | 1 | 54* | 1.7 | 10 | -4
C/C(=C\C(=O)c1ccncc1)Nc1ccccc1O | 8 | 1 | -4 | 6* | -15 | 0
CC1CCc2nc(NC(=O)C3CCCO3)sc2C1 (stereo not given) | 172* | 0.5 | 41 | 3.5* | 30 | 48
COCCN(CCOC)Cc1cc(=O)oc2cc(C)ccc12 | nt | nt | 4 | nt | nt | nt
CCn1c(NC(=O)c2ccc(F)cc2)c2ccccc2nc1=O | nt | 1.1 | -1 | 0.84 | -11 | -5
Cc1ccc(C)c(C(=O)COC(=O)c2cccc(N3C(=O)c4c(C)nc5ccccc5c4C3=O)c2)c1 | 141* | 0.4 | 57* | 0.42 | 65* | 60*
COCCNC(=O)c1ccc2c3n(nc2c1)-c1ccc(C)cc1CO3 | nt | nt | 30 | nt | 43 | nt

Source: PubChem (several laboratories)
